Bioassay records deposited in PubChem by SRMLSC.
bCat KO growth: beta-catenin-lacking colon tumor cell growth suppression. HCT116 beta-catenin knockout viability, CellTiter-Glo, 60 h; stronger effect = lower value. viability, % at 10 µM. hit rate 1.5% among 140,000. AID 818;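 active = viability at or under a set limit, the compound median less 4 SD, cut at about 6% in these data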;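 also: 0% = Hyamine 1622 control at 20 µM and 100% = untreated cell control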
HUVEC inhibit: inhibitors of human endothelial cell proliferation. viability, % at 10 µM (by protocol). AID 648. HUVEC proliferation, CellTiter-Glo luminescence, 72 h; stronger effect = lower value. hit rate 1.1% among 86,000;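 active = viability at or below 30%; inactive = viability above 30%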;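 also: 100% = median luminescence of DMSO-only cell control wells on each plate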
Fibroblast inh: blocks proliferation of human lung fibroblasts | AID 719 | hit rate 1.1% among 85,000 | LL 47 human lung fibroblast viability, ATP luminescence; stronger effect = lower value | viability, % at 10 µM;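 active = viability at or below 50% in the single dose screen; inactive = viability above 50%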;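 also: compound exposure lasted 72 h before the ATP readout; 100% = median luminescence of untreated cell-only wells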
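material = human LL 47 lung fibroblast cells | dosing = compounds added from tenfold dosing solution, 0.1% DMSO final | timing = overnight cell rest, 72 h compound treatment at 37 °C | measured by = CellTiter-Glo luminescence measuring cellular ATP | evaluation = % viability versus median cells-only luminescence | control set = cell-only wells, no compound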
H69AR growth 86K: growth inhibitors of human H69AR lung tumor cells. H69AR lung tumor viability, ATP luminescence, 72 h; stronger effect = lower value. viability, % at 10 µM. hit rate 6% among 85,000. AID 598;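 active = viability at or below 40%; inactive = viability above 40%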;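 also: multidrug resistant small cell line overexpressing MRP-1 efflux transporter; 100% = mean luminescence of untreated control wells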
HCT116 PTEN-null: suppresses growth of cells with PTEN deletion | HCT116 PTEN-null viability, CellTiter-Glo, 60 h; stronger effect = lower value | viability, % at 10 µM | hit rate 1.2% among 140,000;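 active = viability at or below a set limit, 4 SD under the median of all tested compounds, cut at about 3.7% in these data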;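 also: PTEN knockout HCT116 line with beta catenin targeted HCT116 as companion control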
The depositor's hits bear a star; nt = no result shown. Many of the other results were omitted from the sample, so hits are more common in it than they were.

SMILES | bCat KO growth | HUVEC inhibit | Fibroblast inh | H69AR growth 86K | HCT116 PTEN-null
CCCCn1c(O)c(C(C)=NCCc2ccccc2)c(=O)[nH]c1=O | 93.0 | 100.5 | 100.0 | 86.2 | 98.3
O=S(=O)(c1ccccc1)N1CC1c1ccccc1 (configuration not stated) | 88.5 | nt | nt | nt | 80.2
Nc1c(C(=O)NCc2ccco2)c2nc3ccccc3nc2n1Cc1ccc(F)cc1 | 55.3 | 70.2 | 84.8 | 22.0* | 6.2
CCOC(=O)C1=C(N)Oc2cc(C)oc(=O)c2C12C(=O)N1c3c(cccc32)C(C)=CC1(C)C (configuration not stated) | 31.4 | 82.6 | 98.5 | 72.8 | 62.6
C/C(=N\Nc1cccc2ccccc12)c1c(O)n(Cc2ccccc2)c(=O)[nH]c1=O | 75.6 | nt | nt | nt | 69.5
CCCCn1c(O)c(C(CC)=Nc2ccc(OC)cc2OC)c(=O)[nH]c1=O | 86.9 | 78.5 | 93.7 | 34.2* | 85.7
COc1ccc(OC)c2c1CCC1NCCOC21 (configuration not stated) | 104.5 | nt | nt | nt | 87.0
CCOP(=O)(OCC)C(NC(=O)C(C)C)C(Cl)(Cl)Cl (configuration not stated) | 97.1 | 98.5 | 99.7 | 96.8 | 98.1
Cc1ccc(Cn2nnnc2CN2CCC(n3nnc4cc(C)ccc43)CC2)cc1 | 47.3 | 65.3 | 89.6 | 26.8* | 43.0
CCOC(=O)N(C)c1ccc(C(O)(C(=O)OCC)C(F)(F)F)cc1 (configuration not stated) | 87.5 | 96.0 | 89.6 | 93.9 | 94.5
CN1CCC(O)(c2ccccc2)C(C(=O)c2ccccc2)C1 (configuration not stated) | 5.3* | 90.5 | 85.1 | 82.5 | 22.9
CCN1/C(=C\C=C\C2=[N+](CC)c3ccccc3C2(C)C)C(C)(C)c2ccccc21 | 1.1* | 21.6* | 8.7* | 0.2* | 1.1*
CC(=O)OC(C)(C)/C=C/C(=O)[C@](C)(O)[C@H]1[C@H](O)C[C@@]2(C)[C@@H]3CC=C4[C@H](C[C@H](O)C(=O)C4(C)C)[C@]3(C)C(=O)C[C@]12C | 2.4* | nt | nt | nt | 1.9*
Cc1[nH]c2c(Cl)cccc2c1CCN | nt | 93.2 | 96.3 | 21.7* | nt
COc1ccc(Cn2c(N)c(C(=O)NCc3ccco3)c3nc4ccccc4nc32)cc1 | 51.6 | 69.5 | 77.4 | 38.4* | 29.4
CN1CCC2(CC1)C(C#N)=C(N)NC(S)=C2C#N | 94.9 | nt | nt | nt | 100.5
CCCC1(CCC)C(=O)NC(=NCc2ccccc2)NC1=O | 24.7 | 51.1 | 52.9 | 28.8* | 45.6
CCCCn1c(O)c(C(C)=NC(C)c2ccccc2)c(=O)[nH]c1=O (configuration not stated) | 98.1 | 84.8 | 108.1 | 28.1* | 97.2
CC12CCC3C(CC=C4CC(O)CCC43C)C1C/C(=C\c1ccccc1F)C2=O (configuration not stated) | 56.9 | nt | nt | nt | 56.8
CC(C)OC(=O)c1c(N)n(CC2CCCO2)c2nc3ccccc3nc12 (configuration not stated) | 92.8 | 86.9 | nt | 33.9* | 89.0
FC(F)(F)c1ccc2c(c1)nnn2C1CCN(Cc2nnnn2Cc2ccccc2)CC1 | 54.7 | 70.4 | 92.8 | nt | 42.2
CN(C)CC1CSCCC1(O)c1ccc(C(F)(F)F)cc1 (configuration not stated) | 101.6 | nt | nt | nt | 96.1
NCC(CC(=O)O)C1CCCCC1 (configuration not stated) | 97.2 | 101.6 | 104.3 | 91.5 | 94.4
COc1ccc([N+](=O)[O-])cc1N=Cc1c(O)n(CCc2ccccc2)c(=O)n(C(C)C)c1=O | 82.2 | nt | nt | nt | 70.5
CCOC(=O)C1=C(N)Oc2cc(C)oc(=O)c2C12C(=O)N1c3c(cc(OC)cc32)C(C)=CC1(C)C (configuration not stated) | 60.0 | 90.6 | 96.3 | 31.4* | 42.6
SMILES | bCat KO growth | HUVEC inhibit | Fibroblast inh | H69AR growth 86K | HCT116 PTEN-null
Fc1ccc2c(c1)nnn2C1CCN(Cc2nnnn2C2CCCCC2)CC1 | 92.2 | 96.8 | 91.8 | 27.5* | 91.9
Cc1nc2cc(C(=O)N3CCC4(CC3)OCCO4)ccc2n1-c1cccc(F)c1 | 97.8 | 100.1 | 98.8 | 88.3 | 94.8
Cc1c(C=O)c2ccccc2n1Cc1ccc([N+](=O)[O-])cc1 | 89.8 | nt | nt | nt | 72.3
CCCCc1nc(N2CCNCC2)c(C#N)c2c1CSC(C)(C)C2 | 1.7* | nt | nt | nt | 1.9*
CC(C)CCn1c(N)c(C(=O)OCC2CCCO2)c2nc3ccccc3nc21 (configuration not stated) | 33.8 | 59.8 | 90.7 | 20.4* | 29.6
CCN(CC)CCCNC(=O)c1c(O)c2ccccc2n(Cc2ccccc2)c1=O | 38.8 | 100.5 | 74.2 | 9.1* | 46.6
CCOC(=O)[C@@]1(C#N)[C@@H]2C=CC(C(N)=O)=CN2[C@@H](C(N)=O)[C@@H]1c1cccc(Cl)c1 | 100.9 | 104.8 | 97.3 | 83.5 | 95.4
Brc1ccc2c(c1)C(OC1CN3CCC1CC3)c1ccccc1CS2 (configuration not stated) | 6.0* | nt | nt | nt | 2.9*
O=C(c1ccc2c(=O)n(Cc3ccc4c(c3)OCO4)c(=S)[nH]c2c1)N1CCC2(CC1)OCCO2 | 90.2 | 101.3 | 99.7 | 31.6* | 86.3
COc1cccc(OC)c1C(=O)Nc1nc(N)n(-c2ccccc2)n1 | 95.3 | 94.6 | 102.6 | 91.9 | 103.8
COC(=O)C1=C(N)Oc2c(c(=O)oc3ccccc23)C1c1cccnc1 (configuration not stated) | 98.5 | 104.2 | 99.9 | 96.4 | 97.5
O=P(NCc1ccccc1)(Oc1ccccc1)Oc1ccccc1 | 71.0 | nt | nt | nt | 79.5
Cc1nn(C)cc1/C=C1/CC2C3CC=C4CC(O)CCC4(C)C3CCC2(C)C1=O (configuration not stated) | nt | 105.7 | 100.5 | 9.0* | nt
Cc1nn(Cc2ccc(Cl)cc2Cl)c(Cl)c1C(=O)NC1CCCc2ccccc21 (configuration not stated) | 67.2 | nt | nt | nt | 57.4
O=C(NCc1ccc(C(=O)N2CCC3(CC2)OCCO3)cc1)c1ccc2c(c1)OCO2 | 90.5 | 97.8 | 98.6 | 89.9 | nt
Cc1ccc(NC(=O)CN2C(=O)CN=C(c3ccccc3)c3cc(Cl)ccc32)cc1 | 43.7 | 84.5 | 84.9 | 24.6* | 47.5
CC(C)CCOC(=O)c1c(N)n(CC2CCCO2)c2nc3ccccc3nc12 (configuration not stated) | 41.7 | 66.5 | 99.4 | 51.7 | 44.4
CCCCn1c(O)c(C(CC)=NC(C)c2ccccc2)c(=O)[nH]c1=O (configuration not stated) | 46.3 | 74.8 | 99.1 | 16.7* | 45.2
CCOC(=O)c1c(-n2c(C)cc(C=C3C(=O)NC(=S)NC3=O)c2C)sc2c1CCCC2 | 3.8* | nt | nt | nt | 5.2
CN(C)C=C1C(=O)N(C2CCCCC2)C(=O)N(C2CCCCC2)C1=O | 87.6 | 67.3 | 95.1 | 31.1* | 90.8
CCN(CC)CCNC(=O)c1c(O)c2ccccc2n(Cc2ccccc2)c1=O | 48.6 | 107.0 | 90.1 | 26.6* | 64.1
COc1ccccc1CCNC1C2CC3CC(C2)CC1C3 (configuration not stated) | 55.2 | nt | nt | nt | 63.0
O=C(c1ccc2c(c1)ncn2C1CCCCCC1)N1CCC2(CC1)OCCO2 | 41.6 | 96.9 | 95.0 | 28.5* | 42.3
